Data reported in article PMC6344890 (Journal of medicinal chemistry, 2018).

Experiments:
PC12 cells [1] = test: Oxygen glucose deprivation; format: cell-based; conditions: PC12-OGD primary assay, 1, 10, 25 μM
Procedure, shortened: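 PC12 cells (passage 12–14, undifferentiated) were plated overnight in serum-containing DMEM/F12. They were deprived of glucose and oxygen for 1.5 h (glucose-free HBSS, argon, 37 °C). The medium was then replaced with growth medium containing test compound (1, 10, 25 µM) or DMSO for 24 h. MTT (0.5 mg/mL) was added for 4 h and dissolved in DMSO, with absorbance read at 540 nm. Viability is % change versus vehicle control; mean ± SEM, n = 3, triplicate experiments; ANOVA with Dunnett's test.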

PC12 cells [2] = test: OGD neuroprotection concentration response, PrestoBlue; format: cell-based; conditions: 50 μM, OGD-exposed PC12 cells
Procedure, shortened: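 Undifferentiated PC12 cells (passage 12–14) were plated overnight in DMEM/F12 with 5% FBS and 5% HS. They were given 1.5 h OGD in glucose-free HBSS under argon at 37 °C. Fresh growth medium with test compound (0.1, 1, 5, 10, 25, 50 µM) or DMSO followed, for 24 h at 37 °C. PrestoBlue (10%) was added for 30 min, and fluorescence was read at 560/590 nm. Results are % change versus vehicle control; non-OGD plates were included.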

sGC signaling = test: PC12-OGD assay with co-incubation of the sGC inhibitor ODQ, MTT readout; format: cell-based; conditions: ODQ 10 μM
Procedure, shortened: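 This was the PC12 OGD protocol (90 min glucose-free HBSS under argon at 37 °C, then 24 h in growth medium with test compound), with ODQ (10 µM) co-incubated. Viability was read by MTT (0.5 mg/mL, 4 h, DMSO-solubilised, 540 nm) relative to vehicle control. Mean ± SEM, n = 3, duplicate experiments; one-way ANOVA with Dunnett's test.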

[3] = tested on: GABAA, serotonin receptors, dopamine receptors, and muscarinic and nicotinic acetylcholine receptors; test: Psychoactive Drug Screening Program radioligand binding panel; conditions: PDSP, Supplementary Table 2
hERG = hERG (Homo sapiens, UniProt Q12809); test: Psychoactive Drug Screening Program hERG binding; conditions: PDSP
[4] = Reactivity analysis with N-acetyl cysteine, HPLC-PDA; format: physicochemical; conditions: 250 μM compound, N-acetyl cysteine 5 mM, PBS 50 mM pH 7.4, 37 °C, 2 and 12 h
Procedure, shortened: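 Test compound (250 µM) or N-ethylmaleimide (250 µM) was incubated with or without N-acetylcysteine (5 mM) in 50 mM PBS, pH 7.4, at 37 °C. Aliquots were taken at 2 and 12 h and analysed by HPLC-PDA. Peak areas at each analyte's UV λmax gave the relative abundance of remaining starting material.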

PC12 cells [5] = test: NO production as NO2− in the primary assay; format: cell-based
PC12 cells [6] = test: LC-MS/MS study of cell permeability; format: in vitro ADME; conditions: 25 μM, 24 h, control and OGD-treated PC12 cells
Procedure, shortened: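 PC12 cells (1×10^6) were given 1.5 h OGD under argon at 37 °C, or kept without OGD on a control plate. They were then exposed to 25 µM test compound or vehicle for 24 h. Medium was collected, and cytosol was taken by lysis in HEPES/NP-40 buffer for 15 min at 0 °C and centrifuged. Samples were diluted in 2% formic acid and spiked with an analogue internal standard. Analysis was positive-ESI UPLC-MS/MS, with MRM peak areas normalised to the internal standard.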

[7] = format: in vivo; conditions: 20 mg/kg ip or po, mice
CREB phosphorylation = test: pCREB:tCREB ratio in forebrain by ELISA; format: in vivo, mice; conditions: 5a alone 20 mg/kg ip or po, 1, 2 or 12 h
delta opioid receptor = delta opioid receptor (Homo sapiens, UniProt P41143); test: Psychoactive Drug Screening Program binding, delta opioid receptor; conditions: PDSP
[8] = tested on: benzodiazepine (BZP) rat brain site; test: Psychoactive Drug Screening Program binding, benzodiazepine; conditions: PDSP
male C57BL/6 mice = test: Step-through passive avoidance; format: in vivo; conditions: scopolamine 1 mg/kg ip 30 min prior to training alone (negative control); vehicle-treated 270 ± 29 s; mean ± SEM

Chain of delta opioid receptor (P41143 whole entry): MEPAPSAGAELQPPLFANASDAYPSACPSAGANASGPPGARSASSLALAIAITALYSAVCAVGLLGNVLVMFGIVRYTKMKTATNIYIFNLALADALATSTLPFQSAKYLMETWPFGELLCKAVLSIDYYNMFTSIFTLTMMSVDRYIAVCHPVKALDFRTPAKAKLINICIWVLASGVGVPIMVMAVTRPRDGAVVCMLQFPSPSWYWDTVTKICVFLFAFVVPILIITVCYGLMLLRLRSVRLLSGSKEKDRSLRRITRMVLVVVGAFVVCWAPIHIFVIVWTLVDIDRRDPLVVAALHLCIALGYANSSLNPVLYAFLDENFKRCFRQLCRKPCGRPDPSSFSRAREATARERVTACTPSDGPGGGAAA
Chain of hERG (Q12809 whole entry): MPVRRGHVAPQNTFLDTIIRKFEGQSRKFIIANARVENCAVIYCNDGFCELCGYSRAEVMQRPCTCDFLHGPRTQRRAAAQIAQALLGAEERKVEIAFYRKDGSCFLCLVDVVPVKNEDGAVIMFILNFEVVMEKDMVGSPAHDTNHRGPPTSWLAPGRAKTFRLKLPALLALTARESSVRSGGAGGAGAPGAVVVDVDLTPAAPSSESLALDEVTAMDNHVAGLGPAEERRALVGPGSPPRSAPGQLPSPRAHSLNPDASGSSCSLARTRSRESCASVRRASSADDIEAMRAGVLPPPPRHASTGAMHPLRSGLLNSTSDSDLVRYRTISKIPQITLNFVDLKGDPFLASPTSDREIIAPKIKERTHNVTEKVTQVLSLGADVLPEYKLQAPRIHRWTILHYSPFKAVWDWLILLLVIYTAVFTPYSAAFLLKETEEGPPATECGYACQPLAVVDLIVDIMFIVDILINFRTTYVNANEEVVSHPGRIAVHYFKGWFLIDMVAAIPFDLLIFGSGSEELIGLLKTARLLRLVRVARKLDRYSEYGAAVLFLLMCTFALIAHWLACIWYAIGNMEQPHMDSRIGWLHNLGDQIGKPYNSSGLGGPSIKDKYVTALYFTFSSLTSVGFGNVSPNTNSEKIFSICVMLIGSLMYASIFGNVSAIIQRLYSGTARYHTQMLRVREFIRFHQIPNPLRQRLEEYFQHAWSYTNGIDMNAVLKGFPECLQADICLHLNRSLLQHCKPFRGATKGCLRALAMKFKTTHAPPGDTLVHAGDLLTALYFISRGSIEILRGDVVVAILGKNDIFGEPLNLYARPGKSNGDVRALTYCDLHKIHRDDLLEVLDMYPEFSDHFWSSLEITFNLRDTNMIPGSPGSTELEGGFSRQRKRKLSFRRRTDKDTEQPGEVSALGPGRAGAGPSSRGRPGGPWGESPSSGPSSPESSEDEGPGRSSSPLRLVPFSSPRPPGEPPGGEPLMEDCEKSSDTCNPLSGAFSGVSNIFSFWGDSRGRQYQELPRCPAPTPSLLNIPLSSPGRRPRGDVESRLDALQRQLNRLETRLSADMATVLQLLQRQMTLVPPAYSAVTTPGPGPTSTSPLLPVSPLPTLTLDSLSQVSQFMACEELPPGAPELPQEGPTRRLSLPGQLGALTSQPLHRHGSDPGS

CC1CCN(Cc2no[n+]([O-])c2-c2ccc(F)cc2)CC1 [Furoxan 5a, 3-(4-Fluorophenyl)-4-((4-methylpiperidin-1-yl)methyl)-1,2,5-oxadiaozle 2-Oxide]
neuroprotection (in words) (PC12 cells [1]): noticeable neuroprotective activity | toxicity at the highest concentration tested (PC12 cells [2]): no toxicity was observed | neuroprotective effects on co-incubation with ODQ (sGC signaling): completely blocked | interference with radioligand binding, receptor panel [3]: does not interfere with binding of any radioligands for all receptors screened | hERG binding (hERG): No hERG binding was observed | reactivity with excess thiol [4]: negligible reactivity | NO production in the form of NO2− (PC12 cells [5]): negligible NO production | distribution between media (supernatant) and cytosol (PC12 cells [6]): found in greatest amounts in the cytosol | presence in forebrain and plasma after 12 h [7]: detectable levels after 12 h | effect on pCREB (pCREB:tCREB ratio), forebrain (CREB phosphorylation): no effect on pCREB was observed

CC1CCN(Cc2no[n+]([O-])c2-c2ccc(Br)cc2)CC1 [Furoxan 5c, 3-(4-Bromophenyl)-4-((4-methylpiperdin-1-yl)methyl)-1,2,5-oxadiazole 2-Oxide]
neuroprotection (in words) (PC12 cells [1]): noticeable neuroprotective activity

CC1CCN(Cc2no[n+]([O-])c2-c2ccc(OC(F)F)cc2)CC1 [Furoxan 5d, 3-(4-(Difluoromethoxy)phenyl)-4-((4-methylpiperidin-1-yl)-methyl)-1,2,5-oxadiazole 2-Oxide]
neuroprotection (in words) (PC12 cells [1]): noticeable neuroprotective activity

[2H]C1([2H])CC(C)CC([2H])([2H])N1Cc1no[n+]([O-])c1-c1ccc(F)cc1 [Furoxan 7a, 3-(4-Fluorophenyl)-4-((4-methylpiperidin-1-yl-2,2,6,6-d4)methyl)-1,2,5-oxadiazole 2-Oxide]
neuroprotection (in words) (PC12 cells [1]): no neuroprotective effects | inhibition of binding at the delta opioid receptor (delta opioid receptor): significantly inhibited binding | inhibition of binding at the benzodiazepine (BZP) rat brain site [8]: significantly inhibited binding | distribution between media (supernatant) and cytosol (PC12 cells [6]): found in greatest amounts in the cytosol

CCN1C(=O)C=CC1=O [NEM, N-ethylmaleimide, reference compound]
reactivity with excess thiol [4]: complete reaction

CN1[C@@H]2C[C@@H](OC(=O)[C@H](CO)c3ccccc3)C[C@H]1[C@@H]1O[C@@H]12 [Scopolamine]
latency to enter the dark compartment 24 h after training (male C57BL/6 mice): 63.5 ± 30 s
